# Test results from ChEMBL document CHEMBL5370545 (Eur J Med Chem, 2023).
# Key:
# [1] = system: 8505C; experiment: Cytotoxicity against human 8505C cells expressing homozygous BRAF V600E mutant assessed as cell growth measured after 7 days of treatment by crystal violet assay; assay type: functional, cell-based; settings: 168 h
# How it was run: (§1)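 Cells seeded in 12-well plates: 8505C at 3 × 10^3, C32 at 10^4, HT29 at 5 × 10^3. Treated 24 h later with a dose series or DMSO vehicle for 7 days. Fixed in 4% PFA and stained with 0.1% crystal violet in 20% methanol. Destained with 10% acetic acid and read at 590 nm. Normalised to vehicle; mean ± SEM of three independent experiments.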
# [2] = Drug uptake in human A-375 cells harboring BRAF V600E mutant assessed as fluorescent signal at cytoplasm at 0.5 uM measured after 48 hrs by fluorescence microscopy; assay type: ADME, cell-based; settings: a-375, 48 h
# How it was run: (§2)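 A375 and HeLa cells seeded at 3 × 10^4 and treated 24 h later with 0.5 µM compound or DMSO vehicle for 48 h. Washed with PBS, fixed in 4% formaldehyde for 10 min at room temperature, and stained with DAPI and phalloidin. Cy5 signal imaged by inverted fluorescence microscopy.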
# [3] = biological target: Serine/threonine-protein kinase B-raf (Homo sapiens, UniProt P15056, V600E); experiment: biochemical
# [4] = Cytotoxicity against human cells expressing heterozygous BRAF V600E mutant assessed as cell growth measured after 7 days of treatment by crystal violet assay; settings: 168 h
# [5] = Stability of compound in foetal bovine serum at 100 uM measured for 2 to 48 hrs by reverse phase HPLC chromatographic analysis; assay type: ADME, cell-free, Bos taurus; settings: cattle, time 2-48 hrs
# How it was run: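 Held at 100 µM in foetal bovine serum at 37 °C for up to 48 h (2–48 h). Each aliquot diluted 1:10 in pH 7.4 culture medium before RP-HPLC with a 35 min 0.1% TFA water/acetonitrile gradient. Chromatographic profile monitored.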
# [6] = Drug uptake in human Hela cells assessed as fluorescent signal at 0.5 uM measured after 48 hrs by fluorescence microscopy; assay type: ADME, cell-based; how it was run: as §2
# [7] = system: HT-29; experiment: Cytotoxicity against human HT-29 cells expressing heterozygous BRAF V600E mutant assessed as cell growth measured after 7 days of treatment by crystal violet assay; assay type: functional, cell-based; settings: HT-29, 168 h; how it was run: as §1
# [8] = system: C32; experiment: Cytotoxicity against human C32 cells expressing heterozygous BRAF V600E mutant assessed as cell growth measured after 7 days of treatment by crystal violet assay; assay type: functional, cell-based; settings: C32, 168 h; how it was run: as §1
# [9] = system: Serine/threonine-protein kinase B-raf (Homo sapiens), P15056 [V600E]; experiment: Displacement of Vemurafenib from BRAF V600E mutant in human WM278 cells assessed as increase in cyno-fluorescence measured after 90 mins by flow cytometry based displacement assay; assay type: cell-based
# How it was run: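 Without washing, the Cy5 probe was added at 0, 0.05, 0.2, 1 and 2 µM for 90 min more. Cells were washed three times with medium (15 min each), imaged live, detached, and cell-associated Cy5 fluorescence was quantified by flow cytometry.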
# [10] = Chemical stability of compound in cell culture medium at 100 uM at acidic pH measured for 2 to 48 hrs by reverse phase HPLC chromatographic analysis; assay type: physicochemical; settings: time 2-48 hrs
# How it was run: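 Incubated at 100 µM, 37 °C, in phenol red-free DMEM High Glucose at pH 5, 7.4 or 8 for up to 48 h (2–48 h). Aliquots taken at each time point and analysed by RP-HPLC with a 35 min 0.1% TFA water/acetonitrile gradient. Chromatographic profile and 640/330 nm peak-area ratio followed.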
# Serine/threonine-protein kinase B-raf, sequence (P15056 2-766 V600E limits assumed): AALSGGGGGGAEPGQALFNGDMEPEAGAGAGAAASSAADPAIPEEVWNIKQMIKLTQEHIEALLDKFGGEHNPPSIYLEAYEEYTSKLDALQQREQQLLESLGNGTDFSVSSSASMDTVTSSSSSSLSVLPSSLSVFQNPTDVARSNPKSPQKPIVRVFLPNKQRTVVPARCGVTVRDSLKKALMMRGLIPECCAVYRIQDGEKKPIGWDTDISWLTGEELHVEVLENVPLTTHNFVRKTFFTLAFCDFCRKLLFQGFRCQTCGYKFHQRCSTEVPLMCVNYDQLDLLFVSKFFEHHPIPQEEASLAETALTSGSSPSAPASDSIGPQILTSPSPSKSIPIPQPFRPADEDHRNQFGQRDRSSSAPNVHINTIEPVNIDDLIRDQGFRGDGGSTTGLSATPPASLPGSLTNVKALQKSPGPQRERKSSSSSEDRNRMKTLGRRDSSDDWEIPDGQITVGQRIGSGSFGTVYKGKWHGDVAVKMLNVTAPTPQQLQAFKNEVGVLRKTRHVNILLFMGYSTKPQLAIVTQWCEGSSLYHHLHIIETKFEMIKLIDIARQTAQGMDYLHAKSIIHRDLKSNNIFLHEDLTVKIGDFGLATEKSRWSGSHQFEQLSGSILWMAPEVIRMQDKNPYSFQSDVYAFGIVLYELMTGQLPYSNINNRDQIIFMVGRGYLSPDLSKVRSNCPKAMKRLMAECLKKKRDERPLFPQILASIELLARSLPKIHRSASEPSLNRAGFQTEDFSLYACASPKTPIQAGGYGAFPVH
# Serine/threonine-protein kinase B-raf (Homo sapiens), P15056 [V600E], sequence (P15056 whole entry V600E): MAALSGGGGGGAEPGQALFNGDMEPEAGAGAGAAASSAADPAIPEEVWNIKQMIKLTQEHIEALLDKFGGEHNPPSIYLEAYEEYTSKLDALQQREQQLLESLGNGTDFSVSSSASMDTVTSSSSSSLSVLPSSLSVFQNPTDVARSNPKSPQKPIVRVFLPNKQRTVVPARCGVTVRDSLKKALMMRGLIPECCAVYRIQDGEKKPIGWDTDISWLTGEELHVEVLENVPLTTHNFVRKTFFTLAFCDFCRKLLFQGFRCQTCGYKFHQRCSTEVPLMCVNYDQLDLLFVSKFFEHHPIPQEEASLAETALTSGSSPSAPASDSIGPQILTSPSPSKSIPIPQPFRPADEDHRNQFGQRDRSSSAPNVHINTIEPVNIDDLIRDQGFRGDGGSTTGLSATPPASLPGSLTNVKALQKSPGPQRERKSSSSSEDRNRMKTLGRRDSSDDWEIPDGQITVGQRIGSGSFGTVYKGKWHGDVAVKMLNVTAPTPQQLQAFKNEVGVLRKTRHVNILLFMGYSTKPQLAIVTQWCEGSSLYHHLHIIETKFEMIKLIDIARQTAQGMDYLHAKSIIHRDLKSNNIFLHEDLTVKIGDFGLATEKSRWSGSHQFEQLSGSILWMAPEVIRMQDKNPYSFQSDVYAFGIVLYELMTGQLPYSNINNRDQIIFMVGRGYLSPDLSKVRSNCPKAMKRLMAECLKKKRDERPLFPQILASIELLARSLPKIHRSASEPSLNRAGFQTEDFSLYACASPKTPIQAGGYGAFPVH
SMILES,IC50 [1] [nM],Drug uptake [2],Kd [3] [nM],IC50 [4] [nM],Stability [5],Drug uptake [6],IC50 [7] [nM],IC50 [8] [nM],Activity [9],Stability [10]
CCCS(=O)(=O)Nc1ccc(F)c(C(=O)c2c[nH]c3ncc(-c4ccc(NC(=O)COCCOCCNC(=O)CCCCC[N+]5=C(/C=C/C=C/C=C6\N(C)c7ccccc7C6(C)C)C(C)(C)c6ccccc65)cc4)cc23)c1F.O=C([O-])C(F)(F)F,2500,Active,13,570,Stable,Not Active,340,630,Dose-Dependent Effect,Unstable
CCCS(=O)(=O)Nc1ccc(F)c(C(=O)c2c[nH]c3ncc(-c4ccc(N)cc4)cc23)c1F,620,,,15,,,27,12,,
CCCS(=O)(=O)Nc1ccc(F)c(C(=O)c2c[nH]c3ncc(-c4ccc(Cl)cc4)cc23)c1F [VEMURAFENIB],2940,,,150,,,49,84,,
